This note sets out measurements from PubChem BioAssay AID1765 (Sanford-Burnham Center for Chemical Genomics, 2009).

pEC50: −log10 of the molar value. Active and inactive are the calls of the source.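 Rule for the calls: active = maximal cell kill higher at a 0.156 ng/ml dose of TRAIL, the death-signal protein, than with no TRAIL; inactive = the rest.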 Where only a bound is given, the exact number is not on record here.

Test [1] is described as follows: cytotoxicity with versus without TRAIL, dose response, mechanism study for TRAIL sensitizer project, cell-based, PPC-1, ATPlite luminescence, 24 h (AID 1765). The note with it: PPC-1 cytotoxicity with TRAIL, ATPLite luminescence, 24 h. Put shortly: (§1)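 Material: PPC-1 cells; probe or stimulus: TRAIL at 0.156 ng/mL, or no TRAIL (0 ng/mL); compound dosing: 2-fold series from 10 µM, 0.5% DMSO; timing: compound pre-incubation 4 h before TRAIL, then 24 h TRAIL exposure; technique: ATPlite luminescence; benchmarks: 10 µM doxorubicin with TRAIL as full-kill reference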
A general note: Cellular ATP, detected with luciferase, serves as a proxy for viable cell number.

In test [2] the test system is PPC-1 cytotoxicity with TRAIL, ATPLite luminescence, 24 h. The test is described as above. Put shortly: as §1
The mark [3] stands for this setting: measured here: max cytotoxicity with TRAIL.
The mark [4] stands for this setting: measured here: max cytotoxicity without TRAIL.
Setting [5] is: measured here: cytotoxicity without TRAIL.

A word on the pEC50: it is the negative decadic logarithm of the EC50, by convention in mol/L. Consider `CCSc1nc(-c2ccccc2)nc(C(Cl)Cl)n1`, for which the values for the maximal effect in test [1] (setting [3]) and in test [1] (setting [4]) were 46.7% and 34.2%, respectively. Moreover, the pEC50 in test [2] is 5.59; in test [2] (setting [5]), 5.60.

A word on the EC50: it is the concentration needed to bring the measured effect to its halfway point. As for `CSc1nc(-c2ccccc2)nc(C(Cl)Cl)n1`, the EC50 in test [2] was > 10 µM (inactive). Moreover, in test [2] (setting [5]), the pEC50 was under 5.00.

As for `CSc1nc(-c2ccc(C)cc2)nc(C(Cl)Cl)n1`, the results for the maximal effect in test [1] (setting [3]) and in test [1] (setting [4]) were 94.5% and 50.4%, respectively. Further, the pEC50 in test [2] is 6.00; in test [2] (setting [5]), 6.09.
